Data set [1] has as its system aggresome accumulation in SEM cells. The data set is described as follows: Aggresome detection assay. The format is cell-based. The following applies: 18 h, at inhibitory concentration. Put shortly:
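SEM cells (RPMI1640, 10% FCS, 37°C, 5% CO2) exposed to test compound 18 h, then stained for aggresomes and DNA with a Proteostat aggresome detection kit. Imaged by fluorescence microscopy (63X objective), or analysed by FACS, where the aggresome propensity factor is derived from relative mean fluorescence intensity.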

Data set [2] has as its system trypsin-like proteasome activity. The data set is described as follows: Cell-based Proteasome-Glo trypsin-like assay. Put shortly: (§1)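 Cell-based Proteasome-Glo kits: a luminogenic peptide substrate is cleaved by the proteasome to aminoluciferin, which Ultra-Glo luciferase consumes to give luminescence proportional to the corresponding protease activity. Luminescence read on a plate reader.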

The subject of data set [3] is SEM cells. The data set is described as follows: Cell cycle analysis. As to conditions: 48 h, dose dependent. The format is cell-based. In a few lines: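 SEM cells (RPMI1640, 10% FCS, 37°C, 5% CO2) exposed to test compound for 48 h, then permeabilised. DNA stained with propidium iodide and cell cycle distribution read by FACS.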
The target of data set [4] is human HDAC3 (Homo sapiens, UniProt O15379). The data set is described as follows: HDAC IC50 profiling, fluorescence-based assay. The format is biochemical. The following applies: result in words.
Data set [5] deals with primary BCP-ALL cells derived from four therapy-refractory patients. The format is cell-based. As to conditions: Homo sapiens, read-out: IC50 values, range over four patients.
In data set [6] the target is human HDAC1 (Homo sapiens, UniProt Q13547). The data set is described as follows: HDAC IC50 profiling, fluorescence-based assay. As to conditions: result in words. The format is biochemical.
For data set [7], the system named is acetyl-α-tubulin, acetyl-Histone H3, PARP in HL-60, SEM and SUP-B15r cells. The experiment in a line: Western blotting of cell lysates. The following applies: 24 h. The format is cell-based. Put shortly: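 HL-60 and SEM cells (RPMI1640, 10% FCS, 37°C, 5% CO2) and TKI-resistant SUP-B15r cells (McCoy's 5A, 20% FCS) exposed to test compound or reference HDAC/proteasome inhibitors for 24 h. Lysates immunoblotted for acetyl-α-tubulin, acetyl-histone H3, PARP and GAPDH.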

Data set [8] in a line: Cell viability in PBMCs from healthy individuals. The format is cell-based. The following applies: human.
The test system of data set [9] is caspase-like proteasome activity. The data set is described as follows: Cell-based Proteasome-Glo caspase-like assay. Put shortly: as §1
The target in data set [10] is human HDAC2 (Homo sapiens, UniProt Q92769). The experiment in a line: HDAC IC50 profiling, fluorescence-based assay. The format is biochemical. As to conditions: result in words.
Data set [11] relates to SEM cells. The data set is described as follows: Proliferation assay. The format is cell-based. The following applies: at IC50 or 2x IC50 concentrations. Put shortly:
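SEM cells (RPMI1640, 10% FCS, 37°C, 5% CO2) treated with test compound. Viable cells counted every 24 h by trypan blue exclusion on an automated cell counter.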

Data set [12] deals with SEM cells. The data set is described as follows: CFU assay. The format is cell-based. As to conditions: 48 h exposure, colonies counted after 14 days. Put shortly:
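SEM cells pretreated with test compound or control in liquid medium, then seeded in semisolid methylcellulose-based medium that also contains the compound or control. Colonies counted after 14 days.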

In data set [13] the test system is peripheral blood derived mononuclear cells (PBMCs). The data set is described as follows: Cell viability in PBMCs from healthy individuals. The following applies: PBMCs from healthy individuals. The format is cell-based.
Data set [14] deals with patients with relapsed or refractory multiple myeloma. As to conditions: cited from earlier work.

The structures appear in SMILES notation.

Broadly, the IC50 is the concentration that inhibits the measured activity by half.

Chain of human HDAC1 (Q13547 whole entry): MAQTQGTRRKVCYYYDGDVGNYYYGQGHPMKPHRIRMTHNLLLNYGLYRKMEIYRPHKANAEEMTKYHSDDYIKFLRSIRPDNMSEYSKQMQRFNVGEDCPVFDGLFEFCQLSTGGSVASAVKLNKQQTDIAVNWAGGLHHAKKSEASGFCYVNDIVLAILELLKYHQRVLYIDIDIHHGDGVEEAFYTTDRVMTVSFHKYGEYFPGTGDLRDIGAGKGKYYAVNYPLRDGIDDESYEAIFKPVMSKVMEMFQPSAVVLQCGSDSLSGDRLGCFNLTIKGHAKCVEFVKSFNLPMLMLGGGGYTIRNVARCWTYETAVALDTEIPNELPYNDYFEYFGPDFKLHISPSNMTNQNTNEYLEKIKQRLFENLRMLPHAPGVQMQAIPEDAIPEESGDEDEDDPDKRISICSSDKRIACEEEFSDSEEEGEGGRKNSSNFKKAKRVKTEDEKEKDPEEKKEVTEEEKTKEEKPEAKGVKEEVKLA
Chain of human HDAC3 (O15379 whole entry): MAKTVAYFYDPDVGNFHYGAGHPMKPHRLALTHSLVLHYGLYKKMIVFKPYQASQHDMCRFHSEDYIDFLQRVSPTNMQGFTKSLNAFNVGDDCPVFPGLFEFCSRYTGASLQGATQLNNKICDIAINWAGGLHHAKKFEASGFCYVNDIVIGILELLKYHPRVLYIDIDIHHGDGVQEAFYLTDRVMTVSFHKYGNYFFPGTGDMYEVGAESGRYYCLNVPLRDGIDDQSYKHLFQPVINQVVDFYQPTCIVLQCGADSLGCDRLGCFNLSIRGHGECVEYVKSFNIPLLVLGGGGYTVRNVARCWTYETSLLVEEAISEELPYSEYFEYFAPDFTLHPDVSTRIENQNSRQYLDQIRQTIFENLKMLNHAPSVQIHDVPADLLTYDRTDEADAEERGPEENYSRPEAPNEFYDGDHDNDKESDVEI
Chain of human HDAC3 (Q9Y618 395-489 partner limits assumed): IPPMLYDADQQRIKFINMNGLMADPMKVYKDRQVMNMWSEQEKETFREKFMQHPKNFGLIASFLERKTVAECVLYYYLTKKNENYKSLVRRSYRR
Chain of human HDAC2 (Q92769 whole entry): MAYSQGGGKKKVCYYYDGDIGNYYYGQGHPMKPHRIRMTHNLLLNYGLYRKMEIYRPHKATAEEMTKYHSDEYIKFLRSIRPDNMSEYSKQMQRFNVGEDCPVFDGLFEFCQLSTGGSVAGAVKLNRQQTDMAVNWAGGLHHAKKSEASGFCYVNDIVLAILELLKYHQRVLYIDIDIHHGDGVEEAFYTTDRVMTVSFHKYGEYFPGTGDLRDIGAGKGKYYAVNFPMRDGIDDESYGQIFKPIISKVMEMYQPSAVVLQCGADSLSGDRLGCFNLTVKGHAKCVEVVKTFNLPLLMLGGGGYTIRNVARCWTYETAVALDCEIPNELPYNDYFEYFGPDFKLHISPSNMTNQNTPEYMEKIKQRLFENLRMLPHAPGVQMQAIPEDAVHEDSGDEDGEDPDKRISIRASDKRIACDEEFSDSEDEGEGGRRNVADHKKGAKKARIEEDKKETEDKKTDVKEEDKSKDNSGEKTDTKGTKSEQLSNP

On to `C[C@H](NC(=O)[C@H](CC(=O)NCC(C)(C)C)NC(=O)c1ccc(C(=O)NO)cc1)C(=O)NCc1ccccc1` [RTS-V5, N^1-((S)-1-(((S)-1-(Benzylamino)-1-oxopropan-2-yl)amino)-4-(neopentylamino)-1,4-dioxobutan-2-yl)-N^4-hydroxyterephthalamide], for which the aggresome accumulation result in data set [1] is on record as “significantly blocked”. The “inhibition of trypsin-like proteasome activity” value in data set [2] is on record as “unable to inhibit”. Besides, the cell cycle effect entry in [3] is on record as “arrested in S phase”. Besides, the “activity against HDAC3” value in data set [4] was “low activity”. Moreover, the IC50 in [5] lay within 1.51 to 5.23 µM. Besides, the “activity against HDAC1” value in data set [6] is on record as “low activity”. Besides, the “expression of cleaved PARP (marker of apoptosis)” value in data set [7] was “upregulated”. In [7] (compared to bortezomib), the “expression of acetyl-α tubulin and acetyl-histone H3” value is “enhanced the expression”. The molecule further showed an IC50 at 72 h in data set [8] of over 25 µM. In [9], the “inhibition of caspase-like proteasome activity” value is “unable to inhibit”. For the same molecule, the “activity against HDAC2” value in data set [10] is listed as “low activity”. For the same molecule, the “proliferation of SEM cells” value in data set [11] was “significantly inhibited”. Besides, in data set [12], the colony forming capacity result was “significantly reduced”.

`O=C(CCCCCCNC(=O)c1cnc(N(c2ccccc2)c2ccccc2)nc1)NO` [Ricolinostat]: the “IC50 against PBMCs, concentration range in words” value in data set [13] was “single-digit micromolar”. In addition, in data set [14] (ricolinostat in combination with bortezomib and dexamethasone), the response rate was 37%. The “toxicity and clinical responses as single agent” value in [14] (single agent) was “neither significant toxicity nor clinical responses”.

With `CC(C)C[C@H](NC(=O)[C@H](Cc1ccccc1)NC(=O)c1cnccn1)B(O)O` [bortezomib], in data set [13], the “IC50 against PBMCs, concentration range in words” value is given as “submicromolar”.

The values above are taken from paper PMC6249066 (Journal of medicinal chemistry, 2018).
